Laboratory results reported in ChEMBL document CHEMBL4354843, “Structure-Based Design of a Potent and Selective Covalent Inhibitor for SRC Kinase That Targets a P-Loop Cysteine” (J Med Chem, 2020).

What was measured:
[1] = molecular target: Cyclin-dependent kinase 7 (Homo sapiens) (UniProt P50613); assay: Binding affinity to wild-type human full length CDK7 (M1 to L344 residues) expressed in mammalian expression system assessed as residual binding level at 1 uM by Kinomescan method relative to control
Chain of Cyclin-dependent kinase 7 (Homo sapiens) (P50613 whole entry, the tested form may be a part): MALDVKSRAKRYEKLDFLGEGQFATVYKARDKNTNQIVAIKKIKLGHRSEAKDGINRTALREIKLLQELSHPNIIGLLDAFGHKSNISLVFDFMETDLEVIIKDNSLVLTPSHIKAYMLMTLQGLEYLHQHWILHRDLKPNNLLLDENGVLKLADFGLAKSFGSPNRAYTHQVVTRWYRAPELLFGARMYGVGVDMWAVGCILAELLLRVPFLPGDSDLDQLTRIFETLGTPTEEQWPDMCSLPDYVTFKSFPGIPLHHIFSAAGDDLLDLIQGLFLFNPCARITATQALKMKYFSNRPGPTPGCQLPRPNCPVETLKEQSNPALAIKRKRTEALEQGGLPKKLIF
Outline: (§1)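 Active-site-directed KinomeScan competition binding panel covering 468 kinases, compound tested at 1 μM. Each readout is the kinase signal remaining with compound, expressed as a percentage of the DMSO control. […]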

[2] = molecular target: Serine/threonine-protein kinase N2 (Homo sapiens) (UniProt Q16513); assay: Binding affinity to wild-type human partial length PKN2 (E634 to C984 residues) expressed in bacterial expression system assessed as residual binding level at 1 uM by Kinomescan method relative to control
[3] = molecular target: Calcium-dependent protein kinase 1 (Plasmodium falciparum) (UniProt P62344); assay: Binding affinity to wild-type Plasmodium falciparum full length CDPK1 (M1 to S524 residues) expressed in mammalian expression system assessed as residual binding level at 1 uM by Kinomescan method relative to control
Outline: (§2)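 KinomeScan, an active site-directed competition binding panel of 468 kinases. The test compound was at 1 μM. The readout is remaining kinase binding as a percentage of the DMSO control. Scores above 35% were treated as weak binding and not listed.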

[4] = molecular target: Serine/threonine-protein kinase D2 (Homo sapiens) (UniProt Q9BZL6); assay: Binding affinity to wild-type human partial length PRKD2 (A519 to E838 residues) expressed in bacterial expression system assessed as residual binding level at 1 uM by Kinomescan method relative to control
Outline: (§3)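 Active-site-directed competition binding panel of 468 kinases (KinomeScan), compound at 1 μM. The read-out is kinase remaining bound, given as a percentage of the DMSO control. […]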

[5] = molecular target: Misshapen-like kinase 1 (Homo sapiens) (UniProt Q8N4C8); assay: Binding affinity to wild-type human partial length MINK (M1 to K312 residues) expressed in mammalian expression system assessed as residual binding level at 1 uM by Kinomescan method relative to control; outline: as §3
Chain of Misshapen-like kinase 1 (Homo sapiens) (Q8N4C8 whole entry, looked up, the tested form may be a part): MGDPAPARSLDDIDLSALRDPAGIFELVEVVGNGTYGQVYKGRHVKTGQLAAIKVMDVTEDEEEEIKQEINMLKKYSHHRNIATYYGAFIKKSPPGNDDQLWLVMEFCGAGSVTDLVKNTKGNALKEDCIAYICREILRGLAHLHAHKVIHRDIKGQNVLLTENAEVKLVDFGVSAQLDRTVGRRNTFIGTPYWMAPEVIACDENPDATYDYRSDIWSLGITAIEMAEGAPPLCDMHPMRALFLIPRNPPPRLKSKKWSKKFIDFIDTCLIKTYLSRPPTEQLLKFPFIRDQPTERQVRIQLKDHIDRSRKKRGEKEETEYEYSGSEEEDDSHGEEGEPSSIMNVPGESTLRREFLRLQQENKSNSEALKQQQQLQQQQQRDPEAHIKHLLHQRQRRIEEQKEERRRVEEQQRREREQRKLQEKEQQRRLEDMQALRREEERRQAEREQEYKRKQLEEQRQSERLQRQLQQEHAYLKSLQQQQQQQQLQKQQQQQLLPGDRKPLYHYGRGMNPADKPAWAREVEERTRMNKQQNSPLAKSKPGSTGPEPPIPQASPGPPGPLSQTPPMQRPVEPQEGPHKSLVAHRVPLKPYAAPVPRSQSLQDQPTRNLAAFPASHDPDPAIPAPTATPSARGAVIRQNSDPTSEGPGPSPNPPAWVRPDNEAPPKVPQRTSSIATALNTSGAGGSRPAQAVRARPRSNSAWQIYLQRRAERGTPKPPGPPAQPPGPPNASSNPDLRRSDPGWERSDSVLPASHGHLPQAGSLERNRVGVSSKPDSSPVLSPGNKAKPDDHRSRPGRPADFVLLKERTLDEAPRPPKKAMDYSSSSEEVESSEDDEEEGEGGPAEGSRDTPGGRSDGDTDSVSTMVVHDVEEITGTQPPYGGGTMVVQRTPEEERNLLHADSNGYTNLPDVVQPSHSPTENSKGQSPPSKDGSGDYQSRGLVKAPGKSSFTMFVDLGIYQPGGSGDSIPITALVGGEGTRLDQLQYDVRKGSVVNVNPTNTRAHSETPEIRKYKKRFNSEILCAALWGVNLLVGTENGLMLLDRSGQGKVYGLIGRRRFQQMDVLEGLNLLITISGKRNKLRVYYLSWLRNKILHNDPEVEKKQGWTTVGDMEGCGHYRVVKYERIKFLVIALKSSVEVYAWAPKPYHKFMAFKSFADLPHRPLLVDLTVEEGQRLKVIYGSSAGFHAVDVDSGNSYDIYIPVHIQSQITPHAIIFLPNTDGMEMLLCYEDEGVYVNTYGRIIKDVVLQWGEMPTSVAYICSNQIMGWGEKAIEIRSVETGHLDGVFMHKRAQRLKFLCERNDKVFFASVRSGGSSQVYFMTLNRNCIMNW

[6] = molecular target: Serine/threonine-protein kinase PAK 5 (Homo sapiens) (UniProt Q9P286); assay: Binding affinity to wild-type human partial length PAK7 (Y400 to H719 residues) expressed in bacterial expression system assessed as residual binding level at 1 uM by Kinomescan method relative to control
[7] = molecular target: Serine/threonine-protein kinase ULK3 (Homo sapiens) (UniProt Q6PHR2); assay: Binding affinity to wild-type human partial length ULK3 (M1 to Q290 residues) expressed in mammalian expression system assessed as residual binding level at 1 uM by Kinomescan method relative to control
Chain of Serine/threonine-protein kinase ULK3 (Homo sapiens) (Q6PHR2 whole entry, the tested form may be a part): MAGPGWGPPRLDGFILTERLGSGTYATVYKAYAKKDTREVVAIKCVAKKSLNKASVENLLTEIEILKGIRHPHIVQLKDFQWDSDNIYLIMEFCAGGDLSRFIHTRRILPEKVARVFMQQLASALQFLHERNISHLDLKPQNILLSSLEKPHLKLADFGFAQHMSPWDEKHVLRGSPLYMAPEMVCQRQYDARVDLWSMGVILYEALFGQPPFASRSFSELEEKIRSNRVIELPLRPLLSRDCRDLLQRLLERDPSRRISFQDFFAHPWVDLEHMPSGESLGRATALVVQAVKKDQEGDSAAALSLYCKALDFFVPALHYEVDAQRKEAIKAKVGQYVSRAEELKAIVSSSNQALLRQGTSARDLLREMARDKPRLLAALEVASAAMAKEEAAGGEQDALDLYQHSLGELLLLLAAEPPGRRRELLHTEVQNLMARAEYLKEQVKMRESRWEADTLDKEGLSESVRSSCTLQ

[8] = molecular target: SRSF protein kinase 1 (Homo sapiens) (UniProt Q96SB4); assay: Binding affinity to wild-type human full length SRPK1 (M1 to S655 residues) expressed in bacterial expression system assessed as residual binding level at 1 uM by Kinomescan method relative to control
Outline: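 Active site-directed binding assay (KinomeScan) run across a 468-kinase panel, with the test compound at 1 μM. The read-out is the remaining kinase signal in the presence of compound, expressed as a percentage of the DMSO control. Scores above 35% were taken as weak binding and were not reported.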

[9] = molecular target: Dual specificity mitogen-activated protein kinase kinase 4 (Homo sapiens) (UniProt P45985); assay: Binding affinity to wild-type human partial length MEK4 (S84 to D399 residues) expressed in mammalian expression system assessed as residual binding level at 1 uM by Kinomescan method relative to control
Chain of Dual specificity mitogen-activated protein kinase kinase 4 (Homo sapiens) (P45985 whole entry, the tested form may be a part): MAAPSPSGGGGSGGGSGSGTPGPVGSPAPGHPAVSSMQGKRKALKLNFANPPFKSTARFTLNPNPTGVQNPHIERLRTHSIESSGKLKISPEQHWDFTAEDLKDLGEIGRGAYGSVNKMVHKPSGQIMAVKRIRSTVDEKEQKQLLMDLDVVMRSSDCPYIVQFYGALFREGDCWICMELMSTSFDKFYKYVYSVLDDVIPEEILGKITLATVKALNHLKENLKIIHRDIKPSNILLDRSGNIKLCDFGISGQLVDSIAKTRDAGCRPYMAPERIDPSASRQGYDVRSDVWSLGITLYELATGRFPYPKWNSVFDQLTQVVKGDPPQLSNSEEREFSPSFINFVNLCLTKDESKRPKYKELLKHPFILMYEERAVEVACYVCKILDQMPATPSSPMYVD

[10] = molecular target: Membrane-associated tyrosine- and threonine-specific cdc2-inhibitory kinase (Homo sapiens) (UniProt Q99640); assay: Binding affinity to wild-type human partial length PKMYT1 (A88 to G366 residues) expressed in bacterial expression system assessed as residual binding level at 1 uM by Kinomescan method relative to control
Chain of Membrane-associated tyrosine- and threonine-specific cdc2-inhibitory kinase (Homo sapiens) (Q99640 whole entry, the tested form may be a part): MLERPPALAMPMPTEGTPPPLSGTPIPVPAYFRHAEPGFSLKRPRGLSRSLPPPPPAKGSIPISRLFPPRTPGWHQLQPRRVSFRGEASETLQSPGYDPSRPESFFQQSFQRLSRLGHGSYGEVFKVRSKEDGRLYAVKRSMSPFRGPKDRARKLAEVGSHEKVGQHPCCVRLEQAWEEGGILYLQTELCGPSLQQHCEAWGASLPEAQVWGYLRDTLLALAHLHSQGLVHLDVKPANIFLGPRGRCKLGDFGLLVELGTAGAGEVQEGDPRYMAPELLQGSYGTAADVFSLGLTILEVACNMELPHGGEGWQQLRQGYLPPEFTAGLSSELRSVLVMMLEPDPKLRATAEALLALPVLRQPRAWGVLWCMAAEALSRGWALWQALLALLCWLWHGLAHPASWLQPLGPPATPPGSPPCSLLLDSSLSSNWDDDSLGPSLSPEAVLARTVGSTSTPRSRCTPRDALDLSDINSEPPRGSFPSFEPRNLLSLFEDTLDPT

[11] = molecular target: Aurora kinase C (Homo sapiens) (UniProt Q9UQB9); assay: Binding affinity to wild-type human full length AURKC (M1 to S275 residues) expressed in bacterial expression system assessed as residual binding level at 1 uM by Kinomescan method relative to control; outline: as §2
[12] = molecular target: Tyrosine-protein kinase CSK (Homo sapiens) (UniProt P41240); assay: Binding affinity to wild-type human full length CSK (M1 to L450 residues) expressed in bacterial expression system assessed as residual binding level at 1 uM by Kinomescan method relative to control; outline: as §2
[13] = molecular target: Tyrosine-protein kinase receptor UFO (Homo sapiens) (UniProt P30530); assay: Binding affinity to wild-type human partial length AXL (R497 to Y821 residues) expressed in bacterial expression system assessed as residual binding level at 1 uM by Kinomescan method relative to control
[14] = molecular target: Serine/threonine-protein kinase MRCK beta (Homo sapiens) (UniProt Q9Y5S2); assay: Binding affinity to wild-type human partial length MRCKB (L56 to S417 residues) expressed in bacterial expression system assessed as residual binding level at 1 uM by Kinomescan method relative to control
[15] = molecular target: G protein-coupled receptor kinase 4 (Homo sapiens) (UniProt P32298); assay: Binding affinity to wild-type human full length GRK4 (M1 to C578 residues) expressed in bacterial expression system assessed as residual binding level at 1 uM by Kinomescan method relative to control; outline: as §1
Chain of G protein-coupled receptor kinase 4 (Homo sapiens) (P32298 whole entry, looked up, the tested form may be a part): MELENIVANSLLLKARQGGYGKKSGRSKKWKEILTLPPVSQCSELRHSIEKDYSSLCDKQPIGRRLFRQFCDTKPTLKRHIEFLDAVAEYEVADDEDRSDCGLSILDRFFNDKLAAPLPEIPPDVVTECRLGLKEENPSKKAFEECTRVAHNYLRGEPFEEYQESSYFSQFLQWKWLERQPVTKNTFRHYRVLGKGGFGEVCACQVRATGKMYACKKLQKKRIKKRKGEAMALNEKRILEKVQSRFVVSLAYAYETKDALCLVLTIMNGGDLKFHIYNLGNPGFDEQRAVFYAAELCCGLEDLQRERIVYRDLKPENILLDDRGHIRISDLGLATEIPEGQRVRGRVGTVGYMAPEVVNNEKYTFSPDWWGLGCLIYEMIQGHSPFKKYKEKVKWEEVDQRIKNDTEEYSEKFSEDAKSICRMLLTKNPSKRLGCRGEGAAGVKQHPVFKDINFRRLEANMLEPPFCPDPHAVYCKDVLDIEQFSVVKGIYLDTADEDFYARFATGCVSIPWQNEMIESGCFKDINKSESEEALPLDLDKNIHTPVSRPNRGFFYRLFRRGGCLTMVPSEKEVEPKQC

[16] = molecular target: Myosin light chain kinase 2, skeletal/cardiac muscle (Homo sapiens) (UniProt Q9H1R3); assay: Binding affinity to wild-type human partial length MYLK2 (D258 to K570 residues) expressed in bacterial expression system assessed as residual binding level at 1 uM by Kinomescan method relative to control
[17] = molecular target: Tyrosine-protein kinase JAK1 (Homo sapiens) (UniProt P23458); assay: Binding affinity to wild-type human partial length JAK1 JH2 pseudokinase domain (R537 to D855 residues) expressed in mammalian expression system assessed as residual binding level at 1 uM by Kinomescan method relative to control
Chain of Tyrosine-protein kinase JAK1 (Homo sapiens) (P23458 whole entry, the tested form may be a part): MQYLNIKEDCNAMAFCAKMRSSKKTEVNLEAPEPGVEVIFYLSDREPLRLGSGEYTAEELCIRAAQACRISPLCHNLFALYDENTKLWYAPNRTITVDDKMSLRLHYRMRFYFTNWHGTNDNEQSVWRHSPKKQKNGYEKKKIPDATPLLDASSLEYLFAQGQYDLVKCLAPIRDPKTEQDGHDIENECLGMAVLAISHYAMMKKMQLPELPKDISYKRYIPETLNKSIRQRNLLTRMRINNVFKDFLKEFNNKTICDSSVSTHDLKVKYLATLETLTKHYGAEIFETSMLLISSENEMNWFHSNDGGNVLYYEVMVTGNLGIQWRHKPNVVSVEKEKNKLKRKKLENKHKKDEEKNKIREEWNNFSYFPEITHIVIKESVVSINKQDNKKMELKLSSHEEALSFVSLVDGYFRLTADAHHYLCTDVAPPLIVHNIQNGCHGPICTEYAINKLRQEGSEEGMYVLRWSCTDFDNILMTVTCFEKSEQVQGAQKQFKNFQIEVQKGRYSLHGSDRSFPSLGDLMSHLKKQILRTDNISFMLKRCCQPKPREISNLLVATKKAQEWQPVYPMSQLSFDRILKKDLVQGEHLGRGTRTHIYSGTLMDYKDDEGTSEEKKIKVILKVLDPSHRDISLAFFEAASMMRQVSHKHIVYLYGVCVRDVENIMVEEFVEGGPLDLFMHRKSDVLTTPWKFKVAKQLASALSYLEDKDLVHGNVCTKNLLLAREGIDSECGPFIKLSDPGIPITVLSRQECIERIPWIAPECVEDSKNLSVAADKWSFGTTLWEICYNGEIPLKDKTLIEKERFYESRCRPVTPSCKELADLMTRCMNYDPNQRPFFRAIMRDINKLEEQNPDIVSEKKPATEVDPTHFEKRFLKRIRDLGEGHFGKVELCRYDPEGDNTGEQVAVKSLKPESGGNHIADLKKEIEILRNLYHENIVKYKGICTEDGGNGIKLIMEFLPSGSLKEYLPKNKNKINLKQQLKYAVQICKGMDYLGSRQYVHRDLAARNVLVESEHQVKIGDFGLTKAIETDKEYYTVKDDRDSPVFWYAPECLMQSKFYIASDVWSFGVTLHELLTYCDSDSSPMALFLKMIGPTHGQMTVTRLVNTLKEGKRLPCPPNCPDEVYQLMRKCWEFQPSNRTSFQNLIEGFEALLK

[18] = tested on: Mast/stem cell growth factor receptor Kit (Homo sapiens), P10721 [UNDEFINED MUTATION]; assay: Binding affinity to human partial length KIT V559D/V654 double mutant (Y545 to D952 residues) expressed in bacterial expression system assessed as residual binding level at 1 uM by Kinomescan method relative to control
Outline: (§4)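 KinomeScan active site-directed competition binding panel (468 kinases), compound tested at 1 μM. Result expressed as remaining kinase signal versus DMSO control (percent of control).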

[19] = tested on: Tyrosine-protein kinase ABL1 (Homo sapiens), P00519 [F317L]; assay: Binding affinity to human non-phosphorylated ABL1 F317L mutant (S229 to K512 residues) expressed in mammalian expression system assessed as residual binding level at 1 uM by Kinomescan method relative to control; outline: as §4
[20] = molecular target: Protein kinase C epsilon type (Homo sapiens) (UniProt Q02156); assay: Binding affinity to wild-type human partial length PRKCE (A378 to P737 residues) expressed in mammalian expression system assessed as residual binding level at 1 uM by Kinomescan method relative to control
[21] = tested on: Tyrosine-protein kinase ABL1 (Homo sapiens), P00519 [T315I]; assay: Binding affinity to human non-phosphorylated ABL1 T315I mutant (S229 to K512 residues) expressed in mammalian expression system assessed as residual binding level at 1 uM by Kinomescan method relative to control; outline: as §4

C=CC(=O)Nc1ccccc1Nc1nc(Nc2ccc(N3CCN(C)CC3)cc2)ncc1C(=O)Nc1c(C)cccc1Cl
Activity [1]: 100%
Activity [2]: 100%
Activity [3]: 72%
Activity [4]: 99%
Activity [5]: 81%
Activity [6]: 100%
Activity [7]: 100%
Activity [8]: 100%
Activity [9]: 91%
Activity [10]: 100%
Activity [11]: 98%
Activity [12]: 1.3%
Activity [13]: 100%
Activity [14]: 100%
Activity [15]: 100%
Activity [16]: 100%
Activity [17]: 100%
Activity [18]: 100%
Activity [19]: 0.9%
Activity [20]: 100%
Activity [21]: 100%
